Assay results taken from paper PMC7932028 (European journal of medicinal chemistry, 2020).
Converted amounts (≈) assume the structure as drawn.

tested on: S. aureus strain 29213; test: Whole cell growth inhibition; assay type: cell-based; details: Staphylococcus aureus, 29213, 18 h, read-out: MIC (whole cell growth inhibition)
Method in brief: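 Racemic test compounds were assayed against CLSI-standardized S. aureus cultures. Growth was scored by turbidity at 600 nm and by visual inspection. The MIC was taken as the lowest concentration with no growth after 18 h incubation. There were n = 2 independent assays, each with duplicate technical replicates, and values are given with SEM.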

MIC	SMILES
0.5 to 1 µg/mL (≈ 0.972 to 1.94 µM)	CCCC1c2cc(C)c(C)cc2C=NN1C(=O)/C=C/c1cc(Cc2cnc(N)nc2N)cc(OC)c1OC (racemic) [13b, (±)-(E)-3-(5-((2,4-Diaminopyrimidin-5-yl)methyl)-2,3-dimethoxyphenyl)-1-(6,7-dimethyl-1-propylphthalazin-2(1H)-yl) prop-2-en-1-one]
0.0625 to 0.25 µg/mL (≈ 0.128 to 0.514 µM)	CCCC1c2ccccc2C=NN1C(=O)/C=C/c1cc(Cc2cnc(N)nc2N)cc(OC)c1OC (stereo not drawn) [11a]
0.046 to 0.187 µg/mL (≈ 0.086 to 0.35 µM)	COc1cc(Cc2cnc(N)nc2N)cc(/C=C/C(=O)N2N=Cc3ccccc3C2c2ccc(C)cc2)c1OC (stereo not drawn) [11j]
